This is an account of results in ChEMBL document CHEMBL1122323 (J Med Chem, 1983).

The species named for test [1] is Rattus norvegicus. Put plainly: Inhibition of conditioned avoidance response (CAR) in fasted male Sprague-Dawley rats. The format is functional. A digest of the protocol:
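Rats trained to climb or hurdle a barrier in a shuttle box within 30 s. Training was 11 trials at 3-min intervals on day 1, then one foot-shock reinforcement and two trials daily for 9 days. On day 10, groups of 5-10 rats were given drug or vehicle by oral gavage and tested.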

In test [2] the target is T1, Adrenergic receptor alpha-1 (Rattus norvegicus, UniProt P15823+P23944+P43140).
T1 sequence (P15823 whole entry): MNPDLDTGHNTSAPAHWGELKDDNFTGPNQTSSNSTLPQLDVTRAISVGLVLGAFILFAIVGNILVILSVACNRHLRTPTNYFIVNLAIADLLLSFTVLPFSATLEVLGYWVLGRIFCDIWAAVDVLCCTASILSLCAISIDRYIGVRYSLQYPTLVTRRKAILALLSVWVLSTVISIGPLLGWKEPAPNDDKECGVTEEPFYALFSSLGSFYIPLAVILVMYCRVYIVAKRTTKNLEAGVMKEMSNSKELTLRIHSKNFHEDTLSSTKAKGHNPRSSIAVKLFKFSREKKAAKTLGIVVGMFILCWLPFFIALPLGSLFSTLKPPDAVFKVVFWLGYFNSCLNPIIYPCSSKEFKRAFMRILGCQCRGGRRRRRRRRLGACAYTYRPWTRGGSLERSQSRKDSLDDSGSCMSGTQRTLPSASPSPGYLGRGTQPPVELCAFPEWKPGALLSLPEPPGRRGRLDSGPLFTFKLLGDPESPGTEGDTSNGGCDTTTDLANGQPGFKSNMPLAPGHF
T1 sequence (P23944 whole entry): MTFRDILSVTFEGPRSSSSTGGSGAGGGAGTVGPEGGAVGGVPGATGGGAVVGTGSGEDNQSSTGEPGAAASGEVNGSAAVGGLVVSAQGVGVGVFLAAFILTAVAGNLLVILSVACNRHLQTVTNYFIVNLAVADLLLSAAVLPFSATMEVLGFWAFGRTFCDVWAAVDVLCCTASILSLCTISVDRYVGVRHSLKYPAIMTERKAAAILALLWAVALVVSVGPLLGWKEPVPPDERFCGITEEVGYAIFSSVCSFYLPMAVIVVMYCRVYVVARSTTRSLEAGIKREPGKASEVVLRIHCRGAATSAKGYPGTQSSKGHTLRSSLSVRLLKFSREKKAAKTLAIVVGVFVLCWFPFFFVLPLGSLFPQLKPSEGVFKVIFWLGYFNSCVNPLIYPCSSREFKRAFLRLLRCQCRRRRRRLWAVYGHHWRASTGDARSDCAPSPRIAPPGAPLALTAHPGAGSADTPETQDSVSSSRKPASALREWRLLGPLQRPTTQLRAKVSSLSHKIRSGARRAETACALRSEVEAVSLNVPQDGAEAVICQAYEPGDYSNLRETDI
T1 sequence (P43140 whole entry): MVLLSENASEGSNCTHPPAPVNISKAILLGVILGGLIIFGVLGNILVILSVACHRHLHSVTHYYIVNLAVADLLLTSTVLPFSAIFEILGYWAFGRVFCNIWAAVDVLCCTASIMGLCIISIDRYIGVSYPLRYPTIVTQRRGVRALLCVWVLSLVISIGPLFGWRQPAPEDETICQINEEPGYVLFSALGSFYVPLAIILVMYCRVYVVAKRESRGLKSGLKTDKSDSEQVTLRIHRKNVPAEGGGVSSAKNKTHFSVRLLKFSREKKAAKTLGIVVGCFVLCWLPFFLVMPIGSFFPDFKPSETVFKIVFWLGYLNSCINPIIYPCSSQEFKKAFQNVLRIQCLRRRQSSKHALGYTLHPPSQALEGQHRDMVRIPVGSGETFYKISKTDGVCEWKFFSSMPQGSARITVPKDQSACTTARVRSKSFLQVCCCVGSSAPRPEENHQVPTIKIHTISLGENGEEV
The test is described as follows: Inhibition of [3H]WB-4101 binding to alpha-1-adrenergic receptor from rat cerebral cortex membranes. It is filed as cell membranes, Membrane.

For test [3], the species on record is Rattus norvegicus. Put plainly: Induction of catalepsy in nonfasted, male Sprague-Dawley rats (dose that produced catalepsy in 50% of the animals); value may range from 58.7 to 141.5. It is filed as functional.
The species entered for test [4] is Rattus norvegicus. Put plainly: Induction of catalepsy in nonfasted, male Sprague-Dawley rats (dose that produced catalepsy in 50% of the animals); value may range from 77.0 to 151.3. It is filed as functional.
The species entered for test [5] is Rattus norvegicus. Put plainly: Inhibition of apomorphine induced stereotypy in nonfasted male Sprague-Dawley rats; inactive. The format is functional, organism-based.
The species entered for test [6] is Rattus norvegicus. The test is described as follows: Inhibition of apomorphine induced stereotypy in nonfasted male Sprague-Dawley rats. It is filed as functional. A digest of the protocol: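 Groups of 10 nonfasted male Sprague–Dawley rats got test drug by oral gavage. At the previously determined time of peak effect they were challenged with apomorphine 0.5 mg/kg sc and watched for 30 min in individual cages for sniffing, licking, rearing and biting. Inhibition meant all of these were blocked for the full 30 min. ED50 was taken by Berkson's method.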

The species entered for test [7] is Rattus norvegicus. Put plainly: Induction of catalepsy in nonfasted, male Sprague-Dawley rats (dose that produced catalepsy in 50% of the animals); value may range from 69.6 to 172.9. The format is functional.
The species named for test [8] is Rattus norvegicus. The test is described as follows: Induction of catalepsy in nonfasted, male Sprague-Dawley rats (dose that produced catalepsy in 50% of the animals); value may range from 27.5 to 74.3. It is filed as functional.

Structures are written as SMILES. Activity calls are given as the source filed them. No cut-off for these calls is given here.

The term ED50 denotes the dose that gives a 50% effect, or the effect in half of the subjects. Low values mean greater potency, high ones weaker potency. As usually defined, the IC50 is the concentration needed to halve the response being measured.

In turn, `COc1ccccc1N1CCN(CCCCN2C(=O)CC3(CCCC3)CC2=O)CC1` had an ED50 in the test listed under Rattus norvegicus [1] of 20.5 mg/kg. The half-maximal inhibitory concentration (IC50) in test [2] was 0.013 µM.

`COc1ccccc1N1CCN(CCN2C(=O)CCC(C)(C)C2=O)CC1` gave a median effective dose (ED50) in the test listed under Rattus norvegicus [1] of 55.3 mg/kg. This compound also gave a half-inhibitory concentration (IC50) in test [2] of 0.48 µM.

As to `O=C1CC2(CCCCCC2)C(=O)N1CCCCN1CCN(c2ncccn2)CC1`, the 50% effective dose (ED50) in the test listed under Rattus norvegicus [1] stood at 51.5 mg/kg. In test [2], the concentration for half-maximal inhibition (IC50) is > 1 µM.

For `COc1ccccc1N1CCN(CCN2C(=O)C(C)CC(C)C2=O)CC1` (centres undefined), the ED50 in the test filed under Rattus norvegicus [1] was > 100 mg/kg.

For the compound `COc1ccccc1N1CCN(CCN2C(=O)CC3(CCCCCCC3)C2=O)CC1`, it took a dose of 69.9 mg/kg to reach the 50% effect level in the test filed under Rattus norvegicus [1] (ED50). Moreover, in test [2], the IC50 is > 1 µM.

In the test filed under Rattus norvegicus [1], `O=C1CC2(CCCC2)CC(=O)N1CCCCN1CCN(c2ccccn2)CC1` registered an ED50 of 34 mg/kg. Further, in test [2], the half-maximal inhibitory concentration (IC50) worked out at 0.275 µM.

Take `Cc1ccnc(N2CCN(CCCCN3C(=O)CC4(CCCC4)CC3=O)CC2)n1`: the median effective dose (ED50) in the test listed under Rattus norvegicus [1] amounted to 52.4 mg/kg. In test [2], the IC50 is > 1 µM.

In the case of `COc1cccnc1N1CCN(CCCCN2C(=O)CC3(CCCC3)CC2=O)CC1`, the median effective dose (ED50) in the test listed under Rattus norvegicus [1] came to 55.2 mg/kg. In test [2], this compound returned a concentration for half-maximal inhibition (IC50) of 0.065 µM.

With `O=C(CCCN1CCC(O)(c2ccc(Cl)cc2)CC1)c1ccc(F)cc1` [HALOPERIDOL], the ED50 in the test filed under Rattus norvegicus [1] stood at 2.8 mg/kg.

As to `O=C1CC2(CCCCC2)C(=O)N1CCCCN1CCN(c2ncccn2)CC1`, the 50% effect level in the test listed under Rattus norvegicus [1] (ED50) was put at a dose of 58.4 mg/kg. The IC50 in test [2] was > 1 µM.

For `O=C1CC2(CCCC2)CC(=O)N1CCCCCN1CCN(c2ncccn2)CC1`, in the test listed under Rattus norvegicus [1], the median effective dose (ED50) is > 100 mg/kg.

With `O=C1CC2(CCCC2)CC(=O)N1CCCCN1CCN(c2ccccc2F)CC1`, the results for the ED50 in the test listed under Rattus norvegicus [3] and in the test listed under Rattus norvegicus [1] were 91.1 mg/kg and 37.1 mg/kg, respectively.

Turning to `O=C1C2C3C=CC(CC3)C2C(=O)N1CCCCN1CCN(c2ncccn2)CC1` (centres undefined), the ED50 in the test filed under Rattus norvegicus [1] is > 100 mg/kg.

Take `CC12CC1(C)C(=O)N(CCCCN1CCN(c3ncccn3)CC1)C2=O` (centres undefined): in the test listed under Rattus norvegicus [1], it took a dose of 91.6 mg/kg to reach the 50% effect level (ED50). The same compound came in with an IC50 in test [2] of 0.68 µM.

With `O=C1CC2(CCCC2)CC(=O)N1CCCCN1CCN(c2ccccc2)CC1`, the 50% effective dose (ED50) in the test filed under Rattus norvegicus [1] stood at 30.7 mg/kg; in the test listed under Rattus norvegicus [4] it was 108 mg/kg.

Consider `COc1ccccc1N1CCN(CCCN2C(=O)CC3(CCCC3)CC2=O)CC1`, for which the ED50 in the test listed under Rattus norvegicus [1] is 24.1 mg/kg. Moreover, the concentration for half-maximal inhibition (IC50) in test [2] is 0.019 µM.

`CC1(C)CC(=O)N(CCCCN2CCN(c3ncccn3)CC2)C(=O)C1` [GEPIRONE] gave an ED50 in the test listed under Rattus norvegicus [1] of 52.5 mg/kg. For the same compound, in the test filed under Rattus norvegicus [5], the NA result is “inactive”.

Take `O=C1CC2(CCCC2)CC(=O)N1CCCCN1CCN(c2ncccn2)CC1` [BUSPIRONE]: in the test listed under Rattus norvegicus [6], the 50% effect level (ED50) was put at a dose of 28 mg/kg.

For `O=C1CC2(CCCC2)CC(=O)N1CCCCN1CCN(c2ccccc2Cl)CC1`, the 50% effective dose (ED50) came to 77.8 mg/kg in the test listed under Rattus norvegicus [1] and 109 mg/kg in the test listed under Rattus norvegicus [7].

In the case of `Cc1ccccc1N1CCN(CCCCN2C(=O)CC3(CCCC3)CC2=O)CC1`, the ED50 in the test filed under Rattus norvegicus [1] was ~100 mg/kg. For the same compound, the IC50 in test [2] turned out to be 0.044 µM.

In turn, `COc1ccccc1N1CCN(CCN2C(=O)CC3(CCCC3)CC2=O)CC1` [BMY-7378] had an ED50 in the test filed under Rattus norvegicus [1] of 52.1 mg/kg.

`O=C1CC2(CCCC2)CC(=O)N1CCCCN1CCN(c2ccccc2[N+](=O)[O-])CC1`: in the test filed under Rattus norvegicus [1], the ED50 is 48.8 mg/kg. The compound also returned a 50% inhibitory concentration (IC50) in test [2] of 0.11 µM.

Consider `N#Cc1cccnc1N1CCN(CCCCN2C(=O)CC3(CCCC3)CC2=O)CC1`, for which the ED50 is 45 mg/kg in the test filed under Rattus norvegicus [1] and 36.6 mg/kg in the test listed under Rattus norvegicus [6]. The 50% inhibitory concentration (IC50) in test [2] was found to be 0.36 µM.

Turning to `COc1ccccc1N1CCN(CCN2C(=O)CC3(CCCCC3)C2=O)CC1`, the ED50 in the test filed under Rattus norvegicus [1] is 50 mg/kg. In test [2], this compound showed an IC50 of 0.24 µM.

In the case of `O=C1CCC2(CCCC2)CC(=O)N1CCCCN1CCN(c2ncccn2)CC1`, the median effective dose (ED50) in the test listed under Rattus norvegicus [1] was > 50 mg/kg. Moreover, the IC50 in test [2] came out at 0.82 µM.

Consider `N#Cc1cccnc1N1CCN(CCCN2C(=O)CC3(CCCC3)CC2=O)CC1`, for which the ED50 in the test filed under Rattus norvegicus [1] is > 100 mg/kg.

Turning to `N#Cc1cccnc1N1CCN(CCN2C(=O)CC3(CCCC3)CC2=O)CC1`, the ED50 in the test filed under Rattus norvegicus [1] was > 100 mg/kg.

The compound `O=C1CC2(CCCC2)CC(=O)N1CCCN1CCN(c2cccc(Cl)c2)CC1` registered a median effective dose (ED50) in the test filed under Rattus norvegicus [1] of 28.2 mg/kg. The compound also gave an IC50 in test [2] of 0.15 µM.

Regarding `O=C1CC2(CCCC2)CC(=O)N1CCN1CCN(c2ccccc2)CC1`, the ED50 in the test listed under Rattus norvegicus [1] is > 100 mg/kg.

As to `O=C1CC2(CCCC2)CC(=O)N1CCCN1CCN(c2ncccn2)CC1`, the 50% effective dose (ED50) in the test filed under Rattus norvegicus [1] was > 100 mg/kg.

Take `O=C1CC2(CCCC2)CC(=O)N1CCCCN1CCN(c2cccc(Cl)c2)CC1`: the ED50 in the test filed under Rattus norvegicus [1] was 27.6 mg/kg. In test [2], this compound had a half-maximal inhibitory concentration (IC50) of 0.023 µM.

The compound `COc1ccccc1N1CCN(CCN2C(=O)CC(C)(C)CC2=O)CC1` yielded a median effective dose (ED50) in the test listed under Rattus norvegicus [1] of 91.2 mg/kg. Moreover, in test [2], the IC50 amounted to 0.895 µM.

`CN1CCN(C2=Nc3cc(Cl)ccc3Nc3ccccc32)CC1` [CLOZAPINE] had a median effective dose (ED50) in the test filed under Rattus norvegicus [1] of 24.1 mg/kg.

Consider `O=C1CC2(CCCC2)CC(=O)N1CCN1CCN(c2cccc(Cl)c2)CC1`, for which the median effective dose (ED50) in the test filed under Rattus norvegicus [1] was > 100 mg/kg.

Turning to `CSc1ccc2c(c1)N(CCC1CCCCN1C)c1ccccc1S2` (centres undefined) [THIORIDAZINE], the results for the ED50 in the test filed under Rattus norvegicus [1] and in the test listed under Rattus norvegicus [8] were 126 mg/kg and 45.2 mg/kg, respectively.
